# Target: T1, OR8D1 (Homo sapiens) (UniProt Q8WZ84)
# T1 sequence (whole entry): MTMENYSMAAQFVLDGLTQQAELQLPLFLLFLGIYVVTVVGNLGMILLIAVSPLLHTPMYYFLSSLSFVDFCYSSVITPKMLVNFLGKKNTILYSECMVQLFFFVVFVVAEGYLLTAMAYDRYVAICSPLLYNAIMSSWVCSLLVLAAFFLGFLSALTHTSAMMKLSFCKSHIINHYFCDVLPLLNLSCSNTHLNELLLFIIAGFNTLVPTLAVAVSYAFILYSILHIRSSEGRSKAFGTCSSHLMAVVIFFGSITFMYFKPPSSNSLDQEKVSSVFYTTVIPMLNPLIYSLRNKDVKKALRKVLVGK
# Conditions: stereoisomer not certain
# Summary of the method: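 Values were gathered from published papers (main text and supplementary material), with extra details requested from the original authors when needed, and checked for typos and inconsistencies. Each receptor–molecule pair is called responsive (active) if the original authors judged the measured signal statistically different from baseline, and non-responsive (inactive) otherwise. Assay methods varied by source, often transient mammalian cell-line luciferase assays. Recorded details include cell line, G-protein, co-transfected protein and tags.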
row,Compound,odorant receptor agonist call
1,Cc1ccccc1O,inactive
2,C=CCc1ccc(OC)cc1,inactive
3,COc1ccc(C=O)cc1,inactive
4,C=CCOC(=O)Cc1ccccc1,inactive
5,CSSC,inactive
6,C=CCSSCC=C,inactive
7,CCOC(=O)Cc1ccccc1,inactive
8,Cc1ccc(O)c(C)c1,inactive
9,Cc1c([N+](=O)[O-])c(C)c([N+](=O)[O-])c(C(C)(C)C)c1[N+](=O)[O-],inactive
10,NCC(=O)c1ccccc1,inactive
11,O=Cc1ccc2c(c1)OCO2,inactive
12,SCc1ccco1,inactive

# — the M2OR odorant receptor database
